Test results: ChEMBL document CHEMBL1138395, “Adamantane sulfone and sulfonamide 11-beta-HSD1 Inhibitors” (Bioorg Med Chem Lett, 2007)
pIC50, pKi: −log10 of the molar value. Blank lines part the entries; values can stand above or below the compound they belong to.

What was measured:
[1] = target: 11-beta-hydroxysteroid dehydrogenase 1 (Mus musculus, UniProt P50172); test: Inhibition of mouse HSD1 assessed as interconversion of cortisone to cortisol
Summary of the method: (§1)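 Enzyme inhibition measured as blocking the interconversion between cortisone and cortisol by mouse HSD1 (reported as Ki) or mouse HSD2 (reported as IC50); values are means of at least two experiments.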

[2] = target: T1, 11-beta-hydroxysteroid dehydrogenase 1 (Homo sapiens, UniProt P28845); test: Inhibition of human HSD1 assessed as interconversion of cortisone to cortisol
[3] = Metabolic stability in mouse liver microsomes assessed as compound remaining after 30 mins; type: ADME, Microsome; conditions: read-out: Stability
Summary of the method: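 Test compound incubated with mouse liver microsomes for 30 min; percent of parent compound remaining afterward reported.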

[4] = target: T2, 11-beta-hydroxysteroid dehydrogenase type 2 (Mus musculus, UniProt P51661); test: Inhibition of mouse HSD2 assessed as interconversion of cortisone to cortisol; summary of the method: as §1
T2 sequence (P51661 whole entry): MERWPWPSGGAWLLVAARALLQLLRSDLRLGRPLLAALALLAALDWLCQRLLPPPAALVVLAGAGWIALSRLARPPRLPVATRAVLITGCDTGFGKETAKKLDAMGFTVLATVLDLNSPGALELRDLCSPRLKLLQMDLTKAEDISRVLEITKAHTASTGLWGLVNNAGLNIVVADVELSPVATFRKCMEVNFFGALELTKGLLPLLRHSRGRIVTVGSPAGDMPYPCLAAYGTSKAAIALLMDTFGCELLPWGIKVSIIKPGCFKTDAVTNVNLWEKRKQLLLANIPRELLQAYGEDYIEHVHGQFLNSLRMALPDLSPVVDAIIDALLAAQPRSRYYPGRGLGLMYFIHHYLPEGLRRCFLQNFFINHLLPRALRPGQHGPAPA

[5] = target: T1, 11-beta-hydroxysteroid dehydrogenase 1; test: Inhibition of human HSD1 expressed in HEK cells; type: cell-based, HEK293
[6] = target: T3, 11-beta-hydroxysteroid dehydrogenase type 2 (Homo sapiens, UniProt P80365); test: Inhibition of human HSD2 assessed as interconversion of cortisone to cortisol
T3 sequence (P80365 whole entry): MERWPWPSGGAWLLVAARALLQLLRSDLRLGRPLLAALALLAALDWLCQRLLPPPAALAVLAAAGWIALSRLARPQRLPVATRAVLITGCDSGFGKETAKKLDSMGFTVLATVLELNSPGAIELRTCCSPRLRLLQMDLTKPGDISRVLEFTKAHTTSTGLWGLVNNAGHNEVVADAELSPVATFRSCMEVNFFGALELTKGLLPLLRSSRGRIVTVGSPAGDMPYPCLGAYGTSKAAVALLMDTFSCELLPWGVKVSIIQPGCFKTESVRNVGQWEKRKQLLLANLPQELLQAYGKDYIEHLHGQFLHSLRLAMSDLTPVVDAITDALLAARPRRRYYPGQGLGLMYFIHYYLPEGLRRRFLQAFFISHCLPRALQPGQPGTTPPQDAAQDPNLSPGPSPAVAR

[7] = AUC in mouse at 10 mg/kg, po; type: ADME, organism-based; set-up: dose 10 mg/kg, route oral; conditions: plasma
[8] = Metabolic stability in monkey liver microsomes assessed as intrinsic clearance; type: ADME, Macaca mulatta, Microsome; conditions: rhesus monkey
Summary of the method: (§2)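 Intrinsic clearance (L/h/kg) determined from incubations with liver microsomes (mouse, monkey, human) or hepatocytes (mouse, monkey); values are means of three experiments.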

[9] = Metabolic stability in mouse liver microsomes assessed as intrinsic clearance; type: ADME, Microsome; summary of the method: as §2
[10] = Metabolic stability in monkey hepatocytes assessed as intrinsic clearance; type: ADME, cell-based, Macaca mulatta, Liver, Hepatocyte; conditions: rhesus monkey; summary of the method: as §2
[11] = tested on: Mus musculus; test: Ex vivo inhibition of liver 11-beta-HSD1 in DIO mouse at 30 mg/kg, po after 16 hrs; type: functional
Summary of the method: (§3)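 DIO mice dosed orally at 30 mpk; animals killed 1, 7 and 16 h after the dose and liver, fat and brain taken. Ex vivo 11-β-HSD1 activity (cortisol levels) in tissue was measured and percent inhibition expressed relative to vehicle-dosed animals; means from two animals per point.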

[12] = tested on: Mus musculus; test: Ex vivo inhibition of fat 11-beta-HSD1 in DIO mouse at 30 mg/kg, po after 16 hrs; type: functional; summary of the method: as §3
[13] = tested on: Mus musculus; test: Ex vivo inhibition of fat 11-beta-HSD1 in DIO mouse at 30 mg/kg, po after 7 hrs; type: functional; summary of the method: as §3
[14] = Metabolic stability in human liver microsomes assessed as intrinsic clearance; type: ADME, Microsome; summary of the method: as §2
[15] = Volume of distribution at terminal phase in monkey at 2.5 mg/kg; type: ADME, organism-based, Macaca mulatta; set-up: dose 2.5 mg/kg; conditions: rhesus monkey, in vivo, read-out: Vbeta
[16] = tested on: Mus musculus; test: Ex vivo inhibition of brain 11-beta-HSD1 in DIO mouse at 30 mg/kg, po after 7 hrs; type: functional; summary of the method: as §3
[17] = Plasma clearance in mouse at 10 mg/kg, iv; type: ADME, organism-based; set-up: dose 10 mg/kg, route intravenous
[18] = Plasma clearance in monkey at 2.5 mg/kg, iv; type: ADME, organism-based, Macaca mulatta; set-up: dose 2.5 mg/kg, route intravenous; conditions: rhesus monkey
[19] = tested on: Mus musculus; test: Ex vivo inhibition of liver 11-beta-HSD1 in DIO mouse at 30 mg/kg, po after 1 hr; type: functional; summary of the method: as §3
[20] = Half life in mouse at 10 mg/kg, iv; type: ADME, organism-based; set-up: dose 10 mg/kg, route intravenous; conditions: in vivo
[21] = Oral bioavailability in monkey at 2.5 mg/kg; type: ADME, organism-based, Macaca mulatta; conditions: rhesus monkey, in vivo
[22] = Volume of distribution at terminal phase in mouse at 10 mg/kg; type: ADME, organism-based; set-up: dose 10 mg/kg; conditions: in vivo, read-out: Vbeta
[23] = Half life in monkey at 2.5 mg/kg, iv; type: ADME, organism-based, Macaca mulatta; set-up: dose 2.5 mg/kg, route intravenous; conditions: rhesus monkey, in vivo
[24] = Metabolic stability in mouse hepatocytes assessed as intrinsic clearance; type: ADME, cell-based, Liver, Hepatocyte; summary of the method: as §2
[25] = AUC in monkey at 2.5 mg/kg, po; type: ADME, organism-based, Macaca mulatta; set-up: dose 2.5 mg/kg, route oral; conditions: rhesus monkey, plasma
[26] = Oral bioavailability in mouse at 10 mg/kg; type: ADME, organism-based; conditions: in vivo
[27] = tested on: Mus musculus; test: Ex vivo inhibition of liver 11-beta-HSD1 in DIO mouse at 30 mg/kg, po after 7 hrs; type: functional; summary of the method: as §3
[28] = tested on: Mus musculus; test: Ex vivo inhibition of brain 11-beta-HSD1 in DIO mouse at 30 mg/kg, po after 1 hr; type: functional; summary of the method: as §3
[29] = Volume of distribution at steady state in mouse at 10 mg/kg; type: ADME, organism-based; set-up: dose 10 mg/kg; conditions: in vivo, read-out: Vdss
[30] = tested on: Mus musculus; test: Ex vivo inhibition of brain 11-beta-HSD1 in DIO mouse at 30 mg/kg, po after 16 hrs; type: functional; summary of the method: as §3
[31] = tested on: Mus musculus; test: Ex vivo inhibition of fat 11-beta-HSD1 in DIO mouse at 30 mg/kg, po after 1 hr; type: functional; summary of the method: as §3
[32] = Volume of distribution at steady state in monkey at 2.5 mg/kg; type: ADME, organism-based, Macaca mulatta; set-up: dose 2.5 mg/kg; conditions: rhesus monkey, in vivo, read-out: Vdss

T1 sequence (P28845 whole entry): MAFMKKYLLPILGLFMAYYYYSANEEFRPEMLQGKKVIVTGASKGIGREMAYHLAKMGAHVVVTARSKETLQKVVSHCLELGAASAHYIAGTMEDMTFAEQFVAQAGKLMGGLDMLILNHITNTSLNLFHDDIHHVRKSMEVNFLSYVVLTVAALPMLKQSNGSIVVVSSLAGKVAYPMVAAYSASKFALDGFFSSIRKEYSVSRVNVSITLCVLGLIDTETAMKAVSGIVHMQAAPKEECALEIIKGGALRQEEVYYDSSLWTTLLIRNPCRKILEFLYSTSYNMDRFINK
Sequence of 11-beta-hydroxysteroid dehydrogenase 1 (Mus musculus, UniProt P50172) (P50172 whole entry): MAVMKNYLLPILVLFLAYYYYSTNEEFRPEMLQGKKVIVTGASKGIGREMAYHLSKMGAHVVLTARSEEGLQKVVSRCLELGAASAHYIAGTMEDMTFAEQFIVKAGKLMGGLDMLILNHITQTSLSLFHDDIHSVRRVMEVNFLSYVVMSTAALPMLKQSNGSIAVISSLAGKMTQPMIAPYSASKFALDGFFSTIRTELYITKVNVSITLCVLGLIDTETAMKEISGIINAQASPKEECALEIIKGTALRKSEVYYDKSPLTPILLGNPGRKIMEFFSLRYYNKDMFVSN

SMILES: CC(=O)NS(=O)(=O)[C@]12CC3CC(C1)[C@@H](NC(=O)C(C)(C)Oc1ccc(Cl)cc1)C(C3)C2
- pKi [1]: 6.96
- pKi [2]: 6.77

SMILES: CC(C)(Oc1cccc(Cl)c1)C(=O)N[C@H]1C2CC3CC1C[C@](S(C)(=O)=O)(C3)C2
- remaining at 0.5 h [3]: 7%
- pIC50 [4]: < 4.00
- pKi [1]: 8.00

SMILES: CC(C)(C(=O)N[C@H]1C2CC3CC1C[C@](S(N)(=O)=O)(C3)C2)c1ccccc1
- pIC50 [4]: < 4.00
- pKi [1]: 6.68
- pIC50 [5]: 6.38
- pKi [2]: 8.10
- pIC50 [6]: < 4.00

SMILES: CC(C)(Oc1ccccc1)C(=O)N[C@H]1C2CC3CC1C[C@](S(N)(=O)=O)(C3)C2
- remaining at 0.5 h [3]: 62%
- pIC50 [4]: < 4.00
- pKi [1]: 7.89

These reach a higher pKi [1]. Values come first.

- remaining at 0.5 h [3]: 63%
- pIC50 [4]: < 4.00
- pKi [1]: 8.10
SMILES: CC(C)(Oc1ccc(Cl)cc1F)C(=O)N[C@H]1C2CC3CC1C[C@](S(C)(=O)=O)(C3)C2

- remaining at 0.5 h [3]: 57%
- AUC [7]: 8900 ng·h/mL
- CLint scaled [8]: 25 mL/min/kg
- pIC50 [4]: < 4.00
- CLint scaled [9]: 100 mL/min/kg
- CLint scaled [10]: 1.67 mL/min/kg
- CLint scaled [14]: 26.7 mL/min/kg
- pKi [1]: 8.40
- Vd [15]: 3.1 L/kg
- clearance [17]: 18.3 mL/min/kg
- clearance [18]: 6.67 mL/min/kg
- half-life [20]: 1 h
- bioavailability [21]: 109%
- Vd [22]: 1.7 L/kg
- half-life [23]: 5.1 h
- CLint scaled [24]: 3.33 mL/min/kg
- AUC [25]: 6810 ng·h/mL
- bioavailability [26]: 100%
- Vd [29]: 1.5 L/kg
- Vd [32]: 2.7 L/kg
SMILES: CC(C)(Oc1ccc(F)cc1Cl)C(=O)N[C@H]1C2CC3CC1C[C@](S(C)(=O)=O)(C3)C2
- inhibition in vivo at 30 mg/kg [11]: 89%
- inhibition in vivo at 30 mg/kg [12]: 86%
- inhibition in vivo at 30 mg/kg [13]: 93%
- inhibition in vivo at 30 mg/kg [16]: 90%
- inhibition in vivo at 30 mg/kg [19]: 95%
- inhibition in vivo at 30 mg/kg [27]: 95%
- inhibition in vivo at 30 mg/kg [28]: 90%
- inhibition in vivo at 30 mg/kg [30]: 77%
- inhibition in vivo at 30 mg/kg [31]: 87%

- remaining at 0.5 h [3]: 61%
- AUC [7]: 7000 ng·h/mL
- pIC50 [4]: < 4.00
- pKi [1]: 8.52
- pIC50 [5]: 6.90
- clearance [17]: 15 mL/min/kg
- pKi [2]: 8.22
- half-life [20]: 2.8 h
- Vd [22]: 3.5 L/kg
- bioavailability [26]: 61%
- Vd [29]: 2.6 L/kg
- pIC50 [6]: < 4.00
SMILES: CC(C)(Oc1ccc(F)cc1Cl)C(=O)N[C@H]1C2CC3CC1C[C@](S(N)(=O)=O)(C3)C2
- inhibition in vivo at 30 mg/kg [11]: 82%
- inhibition in vivo at 30 mg/kg [12]: 93%
- inhibition in vivo at 30 mg/kg [13]: 88%
- inhibition in vivo at 30 mg/kg [16]: 48%
- inhibition in vivo at 30 mg/kg [19]: 70%
- inhibition in vivo at 30 mg/kg [27]: 78%
- inhibition in vivo at 30 mg/kg [28]: 29%
- inhibition in vivo at 30 mg/kg [30]: 73%
- inhibition in vivo at 30 mg/kg [31]: 62%

- pIC50 [4]: < 4.00
- pKi [1]: 8.52
- pIC50 [5]: 6.92
- pKi [2]: 8.15
- pIC50 [6]: < 4.00
SMILES: CC(C)(Oc1ccccc1C(F)(F)F)C(=O)N[C@H]1C2CC3CC1C[C@](S(C)(=O)=O)(C3)C2

- remaining at 0.5 h [3]: 38%
- pIC50 [4]: < 4.00
- pKi [1]: 8.52
SMILES: CC(C)(Oc1ccccc1OC(F)(F)F)C(=O)N[C@H]1C2CC3CC1C[C@](S(N)(=O)=O)(C3)C2

- remaining at 0.5 h [3]: 55%
- pIC50 [4]: < 4.00
- pKi [1]: 8.70
- pIC50 [5]: 6.72
- pKi [2]: 8.52
- pIC50 [6]: 5.05
SMILES: CC(C)(Oc1c(Cl)cc(F)cc1Cl)C(=O)N[C@H]1C2CC3CC1C[C@](S(N)(=O)=O)(C3)C2
